Sampled rows, rich in hits. Any-hit rate of the full collection: about 2.3%.
Rtt109 HAT inh – inhibitors of Candida albicans Rtt109/Vps75 histone acetyltransferase | hit rate 0.16% among 330,000 | AID 540336 | Q5AAJ8 | inhibition, % at 34.9 µM | purified Rtt109/Vps75, ThioGlo CoA-SH fluorescence, 4 h;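 active means inhibition of at least 50% in every replicate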
Arrestin-AP2 inh – inhibitors of human beta-arrestin and AP2 interaction | FITC-arrestin peptide / GST-AP2 beads, flow cytometry; AP2 beta2 appendage carries R879A mutation | inhibition, % at 10 µM | hit rate 0.31% among 340,000;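 active means inhibition above a set limit, near 3 SD of compounds lacking own fluorescence, cut at about 54% in these data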;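 further: plate controls were DMSO wells for no effect and 5 µM unlabelled arrestin peptide for full effect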
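Assay system: GST-AP2 R879A bound to glutathione beads, E. coli-expressed; Medium: PBS with 0.05% Tween 20 and 0.1% BSA; Also added: fluorescein-tagged arrestin peptide at 50 nM final; Timing: 12 min plus 1 h, RT; Measured by: flow cytometry, FL1 (488/535 nm); Evaluation: percent drop in bead-associated FITC signal.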
PfHsp90 set2 – reduces growth (ATP signal) of yeast expressing P. falciparum Hsp90 | inhibition, % at 9.4 µM | hit rate 0.32% among 310,000 | S. cerevisiae expressing PfHsp90, BacTiter-Glo ATP, 48 h; yeast lacking PDR1 and PDR3 efflux regulators;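 active means every replicate shows inhibition above about 80%, whatever the replicate mean, limit read from the data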;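 further: 0% = DMSO neutral controls and 100% = 20 µM radicicol positive controls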
PAX8 inh HTS – lowers PAX8-driven luciferase in RMG-I cells | hit rate 1.2% among 360,000 | AID 652154 | RMG-I TPO-luciferase reporter, SteadyGlo, 24 h | inhibition, % at 12.6 µM;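 active means mean replicate inhibition at least 60% with every replicate also reaching 60%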;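 further: luciferase light reporting Pax8 driven TPO promoter activity; plate controls were median of neutral control wells for no effect and mitoxantrone controls for full effect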
Glyco luc inh – blocks N-linked glycosylation in D54 reporter cells | D54 ERlucT glycosylation luciferase reporter, 24 h; percent of 100 nM tunicamycin response | reporter increase, % at 12.5 µM | hit rate 0.23% among 360,000 | AID 588692;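 active means mean luciferase reporter signal, scaled so untreated is 0 and the glycosylation-blocking control 100, at or above a set limit in every replicate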;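 further: luciferase carries N-glycosylation sites so blocking glycosylation raises the light; 0% = median of neutral control wells and 100% = median of 100 nM tunicamycin wells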
Env fusion inh – blocks HIV Env-driven cell-cell fusion. HeLa-JRFL Env/CEM21 cell fusion, luciferase. inhibition, % at 12.3 µM. hit rate 1.1% among 360,000;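 active means mean replicate inhibition score of at least 50 and every replicate individually at or above 50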;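 further: 0% = plate neutral controls and 100% = maraviroc near 300 nM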
Arr AP2 CP1 – blocks beta-arrestin peptide binding to human AP2; shares compounds with Arrestin-AP2 inh; hit rate 2% among 1,300; inhibition, % at 10 µM; GST-AP2 beads, FITC arrestin peptide binding, flow cytometry; GST-fused beta2-adaptin appendage, R879A mutant; AID 504908;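 active means inhibition above a set limit, roughly 3 SD of non-fluorescent compound noise, cut at about 38% in these data; inactive means inhibition at or below that limit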;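 further: loss of bead fluorescence from 50 nM FITC arrestin peptide bound to appendage; 0% = negative control wells and 100% = excess unlabelled arrestin peptide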
Target sequence (P63010 whole entry, looked up, the tested form may be a part, one chain of several): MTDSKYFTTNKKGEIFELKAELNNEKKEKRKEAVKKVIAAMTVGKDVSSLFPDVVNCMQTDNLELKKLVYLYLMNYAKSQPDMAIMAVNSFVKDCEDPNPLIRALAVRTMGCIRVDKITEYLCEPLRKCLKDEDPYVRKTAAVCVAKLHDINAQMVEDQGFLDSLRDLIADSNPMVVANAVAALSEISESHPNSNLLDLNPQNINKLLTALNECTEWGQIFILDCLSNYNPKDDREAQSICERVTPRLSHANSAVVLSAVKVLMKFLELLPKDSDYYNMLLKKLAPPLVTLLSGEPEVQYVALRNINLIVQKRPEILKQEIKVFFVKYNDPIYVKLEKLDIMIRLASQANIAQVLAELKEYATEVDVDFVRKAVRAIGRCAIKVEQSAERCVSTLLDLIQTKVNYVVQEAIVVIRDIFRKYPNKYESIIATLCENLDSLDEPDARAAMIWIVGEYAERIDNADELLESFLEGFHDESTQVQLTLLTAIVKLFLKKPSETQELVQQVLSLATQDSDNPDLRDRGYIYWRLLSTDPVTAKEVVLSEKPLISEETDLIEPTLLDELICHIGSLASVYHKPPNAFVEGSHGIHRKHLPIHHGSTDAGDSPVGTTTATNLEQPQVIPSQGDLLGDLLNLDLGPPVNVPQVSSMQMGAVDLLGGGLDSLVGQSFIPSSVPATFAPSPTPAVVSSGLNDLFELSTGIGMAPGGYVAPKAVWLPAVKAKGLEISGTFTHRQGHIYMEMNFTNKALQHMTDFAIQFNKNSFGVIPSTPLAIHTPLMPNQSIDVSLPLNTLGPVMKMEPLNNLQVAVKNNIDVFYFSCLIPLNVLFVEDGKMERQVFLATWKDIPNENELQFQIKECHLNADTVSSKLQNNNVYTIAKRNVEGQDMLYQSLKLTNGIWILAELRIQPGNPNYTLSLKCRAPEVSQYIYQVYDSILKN
GST GSH counter – GST-GSH bead binding interference, counter-screen; shares compounds with Arrestin-AP2 inh; GST-fluorescein binding to GSH beads, fluorescence; inhibition, % at 10 µM; hit rate 2% among 1,300;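 active means inhibition above 50%, about 3 SD of the inhibition seen with non-fluorescent compounds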;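 further: fluorescein maleimide labelled GST captured on 4 micron glutathione beads; higher means more loss of bead fluorescence from quenching or blocked binding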
* = called active by the depositor; . = no result given; [ ] = another dose, or the depositor's remark.

SMILES	Rtt109 HAT inh	Arrestin-AP2 inh	PfHsp90 set2	PAX8 inh HTS	Glyco luc inh	Env fusion inh	Arr AP2 CP1	GST GSH counter
O=S(=O)(c1cccc2ccccc12)N1CCC2CC1c1cc(-c3ccc(F)cc3)ccc12 (stereo not drawn)	-1	15	6	-28	-5	10	.	.
C[C@@H]1CN([C@@H](C)CO)C(=O)c2ccccc2-c2ccccc2CO[C@@H]1CN(C)C(=O)CCC(F)(F)F	.	.	.	2	.	15[16.7 µM]	.	.
C/C=C/c1cnc2c(c1)C(=O)N([C@@H](C)CO)C[C@@H](C)[C@H](CN(C)C(=O)c1ccc3c(c1)OCO3)O2	.	.	.	.	.	1[16.7 µM]	.	.
CCC[C@@H](NS(=O)(=O)c1ccc(C)cc1)C(=O)Oc1ccc2c3c(c(=O)oc2c1)CCC3	3	57*	-10	-6	-2	.	-5	-4
COc1ccc(-c2cnc3c(c2)C(=O)N([C@@H](C)CO)C[C@@H](C)[C@H](CN(C)C(=O)Cc2cccnc2)O3)cc1	.	.	.	-12	.	-14[16.7 µM]	.	.
Cn1c(C(=O)NC2CCCCC2)cc2c(=O)n3ccccc3nc21	-41	60*	5	-25	7	-4	-2	-5
O=C(NC(NNc1ccc([N+](=O)[O-])cc1)(C(F)(F)F)C(F)(F)F)c1ccccc1Cl	-1	-1	.	.	-1	-20	.	.
CN(c1ccccc1)c1nc(N)c(C#N)c(CC#N)c1C#N	21	62*	-5	-2	2	2	-11	-3
COc1ccc(-c2csc(NC(=S)NC(=O)/C=C/c3ccco3)n2)cc1Br	-3	88*	-11	14	1	-226	-2	-9
Cc1cccc2cc(CN(CC3CCCO3)C(=O)NC3CCCCC3)c(=O)[nH]c12 (stereo not drawn)	3	-6	-11	5	-1	-2	0	-4
C[C@@H]1CCCCO[C@@H](CN(C)Cc2ccc(C(F)(F)F)cc2)[C@@H](C)CN([C@@H](C)CO)C(=O)c2cc(NC(=O)Nc3ccccc3)ccc2O1	.	.	.	58	.	3[16.7 µM]	.	.
CN1CCN(C(=O)c2ccc3c(Cl)c4c(nc3c2)CCCC4)CC1	1	64*	-20	-56	1	-4	-6	-4
C[C@@H](NCCCn1cnc2c(OCc3ccccc3)ncnc21)c1cccc2ccccc12	-13	62*	2	19	-2	6	1	-4
C[C@@H]1CCCCO[C@H](CN(C)Cc2ccc(C(F)(F)F)cc2)[C@H](C)CN([C@@H](C)CO)C(=O)c2cc(NC(=O)Nc3ccc(C(F)(F)F)cc3)ccc2O1	.	.	.	-13	.	38[16.7 µM]	.	.
CCn1c(=O)n(CC)c2cc(N3CCCC3)c(NC(=O)c3cccc(C)c3)cc21	.	64*	0	-10	4	3	9	7
CCOC(=O)N1C(=O)[C@](c2ccc(Cl)cc2)(C(C)C)N1C(=O)OCC	-5	8	-16	6	0	45	.	.
O=C(C[C@@H]1C[C@@H]2c3cc(NC(=O)CC4CC4)ccc3O[C@@H]2[C@@H](CO)O1)NCc1ccc(-c2ccccc2)cc1	.	.	.	25	.	44[16.7 µM]	.	.
COc1ccc(NC(=O)/C(=C/c2cccnc2)NC(=O)c2cccs2)cc1	-1	66*	11	6	3	.	-8	0
Cc1ccc(-n2nc3c(c2NC(=O)c2cc4ccccc4o2)CS(=O)(=O)C3)cc1	3	57*	-16	11	1	1	0	-2
CC(C)(C)c1cc(C(=O)Nc2cccnc2)cc(C(=O)Nc2cccnc2)c1	-9	61*	-29	31	-5	26	4	0
Cn1c(SCC(=O)NC2CCCC2)nnc1-c1ccccn1	-1	60*	24	.	1	.	-14	-9
O=C(C[C@@H]1CC[C@@H](NC(=O)c2ccc3c(c2)OCO3)[C@@H](CO)O1)NC1Cc2ccccc2C1	.	.	.	-9	.	1[16.7 µM]	.	.
O=C(C1=C(O)C(=O)N(CCCn2ccnc2)C1c1cccc(Br)c1)c1ccco1 (stereo not drawn)	3	55*	-217	-11	1	34	6	30
CN(C)C(=O)[C@]1(Cc2ccccc2CN=[N+]=[N-])N=C(c2ccc(OCCCO)cc2)O[C@@H]1c1ccccc1	.	.	.	0	.	21[16.7 µM]	.	.
CCOC(=O)c1c(-c2cccs2)csc1NC(=O)CN1CC(C)OC(C)C1 (stereo not drawn)	6	72*	-27	.	-4	.	6	-3
SMILES	Rtt109 HAT inh	Arrestin-AP2 inh	PfHsp90 set2	PAX8 inh HTS	Glyco luc inh	Env fusion inh	Arr AP2 CP1	GST GSH counter
O=C(NCc1nnc2c(C(F)(F)F)cc(Cl)cn12)c1cccs1	-18	56*	-9	2	0	-4	14	-2
CCc1ccc(CN(C)C(=O)c2cc(S(=O)(=O)N3CCOCC3)ccc2N2CCCC2)cc1	17	-4	.	13	-2	6	-15	-4
COc1ccccc1C#Cc1cnc2c(c1)C(=O)N([C@H](C)CO)C[C@@H](C)[C@H](CN(C)C(=O)CN(C)C)O2	.	.	.	.	.	7[16.7 µM]	.	.
Cc1cc(C)cc(OCC(=O)Nc2ccc3c(c2)C(=O)c2ccccc2C3=O)c1	.	97*	-7	-10	0	18	6	6
COc1ccc(CC(=O)N(C)Cc2ccc(Cl)cc2)cc1S(=O)(=O)N1CCOCC1	1	64*	0	9	0	-26	16	0
C[C@@H]1CN([C@@H](C)CO)C(=O)c2ccccc2-c2ccccc2CO[C@@H]1CN(C)S(=O)(=O)c1ccc([N+](=O)[O-])cc1	.	.	.	8	.	.	.	.
CCCOc1ccc(C(=O)CCNc2cccc(Cl)c2)cc1	0	57*	20	-54	-2	-21	5	-1
CC(C)CC#Cc1cnc2c(c1)C(=O)N([C@@H](C)CO)C[C@@H](C)[C@H](CN(C)S(=O)(=O)c1cn(C)cn1)O2	.	.	.	-1	.	18[16.7 µM]	.	.
CCOc1ccccc1NC(=O)Nc1cnccn1	3	103*	-6	-4	1	8	1	16
C[C@@H]1CN([C@@H](C)CO)C(=O)Cc2cc(NC(=O)Cn3cnnn3)ccc2O[C@@H]1CN(C)Cc1ccc2c(c1)OCO2	.	.	.	-13	.	-3[16.7 µM]	.	.
CN(C)c1ccc(NC(=O)COC(=O)Cn2nnc3ccccc32)cc1	-9	61*	-1	11	-2	-3	-5	-9
CCCN(CCC)CCCNC(=O)c1cc2cc3ccc(OC)cc3nc2o1	-104	0	-24	-4	9	-38	.	.
COc1cc(C#N)c(N=C(SCC#N)N2CCOCC2)cc1OC	20	59*	2	5	0	-12	15	1
CCOc1ccccc1C(=O)Nc1cc2c(cc1N1CCCC1)n(CC)c(=O)n2CC	30	15	-77	55	7	17	1	0
COc1ccc(OC)c(-c2csc(NC(=O)CN3C(=O)NC4(CCCC4)C3=O)n2)c1	14	68*	-11	7	3	-6	1	-1
CCN1/C(=C/C=C/C=C/C=C/c2sc3ccccc3[n+]2CC)Sc2ccccc21	1	55*	2	10	6	1	26	8
CO[C@H]1CN(C)C(=O)c2cc(NC(=O)Nc3ccccc3F)ccc2OC[C@H](C)N(C(C)=O)C[C@H]1C	.	.	.	4	.	13[16.7 µM]	.	.

High-throughput results from PubChem.
